Measurements collected from several papers.
Target: Serine/threonine-protein kinase/endoribonuclease IRE1 (ERN1, Homo sapiens, UniProt O75460)

SMILES	read-out	method	concentration	remaining binding [%]
CNCc1ccccc1-c1csc([C@@H](C)Nc2nc(C)nc3cc(OC)c(OC)cc23)c1	cell-free assay	competition with immobilised ligand	1 µM	100
Cc1cnc(Nc2ccc(C(=O)N3CCC(N4CCCC4)CC3)cc2)nc1-c1cc2ccccc2s1	binding	competition with immobilised ligand	1 µM	24
CCN1CCN(Cc2ccc(C(=O)Nc3ccc(C)c(Oc4ccc5c(c4)CC(=O)N5)c3)cc2C(F)(F)F)CC1	binding	competition with immobilised ligand	1 µM	100
Nc1ncc2c(n1)-c1c([nH]c3ccc(C#CC4CC4)cc13)CCCC2	binding	competition with immobilised ligand	1 µM	100
COc1ccnn2ncc(-c3ccnc(N(C)C)n3)c12	binding	–	1 µM	100
O=C(NCC1CCOCC1)c1n[nH]cc1NC(=O)c1c(F)cccc1F	binding	competition with immobilised ligand	1 µM	65
COc1cnc(Nc2cccc(S(N)(=O)=O)c2)nc1N1CCN(c2ccccc2)C(=O)C1	binding	competition with immobilised ligand	1 µM	78
c1cncc(-c2cccc(Nc3nccc(NC4CCCCC4)n3)c2)c1	binding	competition with immobilised ligand	10 µM	44
CNC(=O)Nc1ccc2c(c1)CC[C@@]21OC(=O)N(CC(=O)N(Cc2ccc(F)cc2)[C@@H](C)C(F)(F)F)C1=O	cell-free assay	competition with immobilised ligand	1 µM	56
COc1ncc2cc3ccccc3nc2c1C#N	cell-free assay	competition with immobilised ligand	5 µM	93
N[C@H]1CCN(c2nccc(-c3cnn4ncccc34)n2)C1	binding	–	1 µM	98
CCCOc1ccc([C@H]2[C@H](C(=O)O)[C@@H](c3ccc4c(c3)OCO4)CN2CC(=O)Nc2c(CC)cccc2CC)cc1	cell-free assay	competition with immobilised ligand	1 µM	86
F[C@@H]1CCN(c2nccc(-c3cnn4ncccc34)n2)C1	binding	–	1 µM	83
O=C(c1ccc(Nc2ncc(Cl)c(-c3cc4ccccc4s3)n2)cc1)N1CCC(N2CCCC2)CC1	binding	competition with immobilised ligand	1 µM	37
CN(C)c1nccc(-c2cnn3ncccc23)n1	binding	–	1 µM	100
CCC(=O)N[C@H]1CC[C@@H](C(=O)N(C)c2ccc(-c3nc4ccccc4o3)cc2)C1	cell-free assay	competition with immobilised ligand	1 µM	91
O=C(NCCCN1CCOCC1)c1ccc(Nc2nccc(-c3cc4ccccc4s3)n2)cc1	binding	competition with immobilised ligand	1 µM	52
COc1cccc(CNC(=O)c2nc3scc(COCc4ccc(C(=O)O)cc4)c3c(=O)[nH]2)c1	cell-free assay	competition with immobilised ligand	1 µM	89.7
CC1CCCN1c1nccc(-c2cnn3ncccc23)n1 (stereo not drawn)	binding	–	1 µM	100
Cc1cc(NC(=O)c2cccc(S(F)(F)(F)(F)F)c2)cc(-n2ccn3nc(-c4cccnc4)cc23)c1	cell-free assay	competition with immobilised ligand	1 µM	99.2
c1cnn2ncc(-c3ccnc(N4CCC45COC5)n3)c2c1	binding	–	1 µM	69
